Key:
HCT-116 = assay: Growth inhibition of human HCT116 cells assessed as cell growth at 10 uM after 48 hrs by sulforhodamine B assay; type: functional; conditions: HCT-116, 48 h, read-out: Activity
Procedure, shortened: (§1)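 NCI-60 single-dose screen at 10 µM: cells in RPMI 1640 with 5% FBS, preincubated 24 h, then exposed 48 h at 37 °C. TCA fixation (16% final for suspension cells), SRB staining, absorbance 515 nm. Percent growth relative to time-zero and untreated control plates; negative values indicate cell kill.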

CAKI-1 = assay: Growth inhibition of human CAKI-1 cells assessed as cell growth at 10 uM after 48 hrs by sulforhodamine B assay; type: functional; conditions: CAKI-1, 48 h, read-out: Activity; procedure, shortened: as §1
SK-MEL-5 = assay: Growth inhibition of human SK-MEL-5 cells assessed as cell growth at 10 uM after 48 hrs by sulforhodamine B assay; type: functional; conditions: SK-MEL-5, 48 h, read-out: Activity
Procedure, shortened: (§2)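 Single-dose NCI-60 screen: adherent cells in RPMI 1640 with 5% FBS were exposed to 10 µM for 48 h at 37 °C after a 24 h preincubation. They were fixed in situ with cold TCA (10% final), stained with 0.4% SRB in 1% acetic acid, solubilized in 10 mM Tris base, and read at 515 nm. Percent growth was taken relative to time-zero and control plates.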

COLO 205 = assay: Growth inhibition of human COLO205 cells after 48 hrs by sulforhodamine B assay; type: functional; conditions: COLO 205, 48 h
Procedure, shortened: (§3)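 NCI-60 screen: cells in RPMI 1640 with 5% FBS and 2 mM glutamine, 5000–40,000 cells/well, preincubated 24 h. Five concentrations (10-fold dilutions; 100 to 0.001 µM) applied for 48 h at 37 °C. TCA fixation, SRB stain, absorbance at 515 nm. Time-zero plates included; GI50 where 100×(T−T0)/(C−T0)=50.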

SNB-75 = assay: Growth inhibition of human SNB75 cells assessed as cell growth at 10 uM after 48 hrs by sulforhodamine B assay; type: functional; conditions: SNB-75, 48 h, read-out: Activity
Procedure, shortened: (§4)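 Single-dose NCI-60 test at 10 µM. Cells were grown in RPMI 1640 with 5% FBS and 2 mM L-glutamine, preincubated 24 h, with T0 plates TCA-fixed. Exposure was 48 h at 37 °C, 5% CO2. Cells were fixed with cold TCA (final 10%, 4 °C, 60 min), stained with SRB and read at 515 nm. Percent growth was taken relative to T0 and untreated control; negative values denote cell kill.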

[1] = Antiproliferative activity against mouse +SA cells by MTT assay; type: functional, cell-based; conditions: +SA cell
Procedure, shortened: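 Mouse +SA mammary epithelial cells in serum-free DMEM/F12 with BSA, transferrin, insulin and EGF. Compounds from DMSO stock conjugated to BSA (overnight, 37 °C); 0–40 µM, final DMSO <0.1%. MTT 0.42 mg/mL for 4 h at 37 °C, isopropanol solubilization, OD 570 nm. Cell number from a standard curve; IC50 by non-linear regression.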

UO-31 = assay: Growth inhibition of human UO31 cells assessed as cell growth at 10 uM after 48 hrs by sulforhodamine B assay; type: functional; conditions: UO-31, 48 h, read-out: Activity; procedure, shortened: as §4
NCI-H226 = assay: Growth inhibition of human NCI-H226 cells after 48 hrs by sulforhodamine B assay; type: functional; conditions: NCI-H226, 48 h
Procedure, shortened: (§5)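 NCI-60 panel cells grown in RPMI 1640 with 5% FBS and 2 mM L-glutamine, seeded at 5000–40,000 cells/well and preincubated 24 h. Five 10-fold dilutions (0.001–100 µM) from DMSO stocks were added for 48 h at 37 °C. Adherent cells were fixed with cold TCA (10% final) for 60 min at 4 °C, stained with 0.4% SRB, and read at 515 nm. GI50 was set where 100×(T−T0)/(C−T0)=50.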

OVCAR-8 = assay: Growth inhibition of human OVCAR8 cells assessed as cell growth at 10 uM after 48 hrs by sulforhodamine B assay; type: functional; conditions: OVCAR-8, 48 h, read-out: Activity; procedure, shortened: as §2
BT-549 = assay: Growth inhibition of human BT549 cells after 48 hrs by sulforhodamine B assay; type: functional; conditions: BT-549, 48 h; procedure, shortened: as §3
A498 = assay: Growth inhibition of human A498 cells assessed as cell growth at 10 uM after 48 hrs by sulforhodamine B assay; type: functional; conditions: A498, 48 h, read-out: Activity; procedure, shortened: as §1
HOP-92 [2] = assay: Growth inhibition of human HOP92 cells after 48 hrs by sulforhodamine B assay; type: functional; conditions: HOP-92, 48 h; procedure, shortened: as §3
TK-10 = assay: Growth inhibition of human TK10 cells assessed as cell growth at 10 uM after 48 hrs by sulforhodamine B assay; type: functional; conditions: TK-10, 48 h, read-out: Activity; procedure, shortened: as §4
U-251 = assay: Growth inhibition of human U251 cells after 48 hrs by sulforhodamine B assay; type: functional; conditions: U-251, 48 h
Procedure, shortened: (§6)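 NCI-60 five-dose screen. Cells were grown in RPMI 1640 with 5% FBS and 2 mM L-glutamine, plated at 5000–40,000 cells/well and incubated 24 h before dosing, with T0 plates TCA-fixed. DMSO stocks were diluted to doses of […] and exposed 48 h at 37 °C, 5% CO2. Cells were fixed with cold TCA (final 10%, 60 min, 4 °C), stained with 0.4% SRB in 1% acetic acid for 10 min, solubilized in 10 mM trizma base and read at 515 nm. GI50 is where 100×(T−T0)/(C−T0)=50.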

UACC-62 = assay: Growth inhibition of human UACC62 cells after 48 hrs by sulforhodamine B assay; type: functional; conditions: UACC-62, 48 h; procedure, shortened: as §6
OVCAR-4 = assay: Growth inhibition of human OVCAR4 cells after 48 hrs by sulforhodamine B assay; type: functional; conditions: OVCAR-4, 48 h; procedure, shortened: as §5
MDA-MB-435 = assay: Growth inhibition of human MDA-MB-435 cells after 48 hrs by sulforhodamine B assay; type: functional; conditions: MDA-MB-435, 48 h; procedure, shortened: as §5
SF-539 = assay: Growth inhibition of human SF539 cells assessed as cell growth at 10 uM after 48 hrs by sulforhodamine B assay; type: functional; conditions: SF-539, 48 h, read-out: Activity; procedure, shortened: as §2
MOLT-4 = assay: Growth inhibition of human MOLT4 cells assessed as cell growth at 10 uM after 48 hrs by sulforhodamine B assay; type: functional; conditions: MOLT-4, 48 h, read-out: Activity
Procedure, shortened: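 Single 10 µM dose applied to suspension cells in RPMI 1640 with 5% FBS and 2 mM L-glutamine for 48 h at 37 °C. Settled cells were fixed with 80% TCA (16% final), stained with SRB, and read at 515 nm. Percent growth was calculated against time-zero and untreated control optical densities.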

NCI-H522 = assay: Growth inhibition of human NCI-H522 cells assessed as cell growth at 10 uM after 48 hrs by sulforhodamine B assay; type: functional; conditions: NCI-H522, 48 h, read-out: Activity; procedure, shortened: as §2
HOP-92 [3] = assay: Growth inhibition of human HOP92 cells assessed as cell growth at 10 uM after 48 hrs by sulforhodamine B assay; type: functional; conditions: HOP-92, 48 h, read-out: Activity; procedure, shortened: as §1
K562 = assay: Growth inhibition of human K562 cells assessed as cell growth at 10 uM after 48 hrs by sulforhodamine B assay; type: functional; conditions: K562, 48 h, read-out: Activity; procedure, shortened: as §1

Structure (SMILES) | growth at 10 µM (HCT-116) [%] | growth at 10 µM (CAKI-1) [%] | growth at 10 µM (SK-MEL-5) [%] | GI50 (COLO 205) [nM] | growth at 10 µM (SNB-75) [%] | IC50 [1] [nM] | growth at 10 µM (UO-31) [%] | GI50 (NCI-H226) [nM] | growth at 10 µM (OVCAR-8) [%] | GI50 (BT-549) [nM] | growth at 10 µM (A498) [%] | GI50 (HOP-92 [2]) [nM] | growth at 10 µM (TK-10) [%] | GI50 (U-251) [nM] | GI50 (UACC-62) [nM] | GI50 (OVCAR-4) [nM] | growth at 10 µM (SF-539) [%] | growth at 10 µM (MOLT-4) [%] | growth at 10 µM (NCI-H522) [%] | growth at 10 µM (K562) [%] | other results
CC(C)=CCC/C(C)=C/CC/C(C)=C/CC[C@]1(C)CCc2c3c(c(C)c(C)c2O1)OCN(CCCCCCO)C3 | -92.7 | 47 | 95.2 | 2830 | 62.8 | 2100 | 42.7 | 2810 | 49.9 | 4180 | 111 | 1890 | 97.9 | 2730 | 2670 | 2490 | 66.1 | -18.4 | 68.3 |  | GI50 (MDA-MB-435): 2950 nM
CC(C)=CCC/C(C)=C/CC/C(C)=C/CC[C@]1(C)CCc2c3c(c(C)c(C)c2O1)OCN(CCCCCCCCO)C3 | -92.9 | 31.3 | 83.7 | 2780 | 74.3 | 1400 | 27.9 | 2790 | 72.1 | 3390 | 117 | 2170 | 93.5 | 2610 | 2510 | 2810 | 72.6 | 2.94 | 30.9 |  | GI50 (MDA-MB-435): 3200 nM
COc1ccc(CCNCc2c(O)c(C)c(C)c3c2CC[C@@](C)(CC/C=C(\C)CC/C=C(\C)CCC=C(C)C)O3)cc1OC | 47.1 | 86.6 | 108 |  | 80.5 | 1700 | 69.5 |  | 66.8 |  | 107 |  | 106 |  |  |  | 97 | 30.3 | 96.2 | 42 | growth at 10 µM (HOP-92 [3]): 104%
CC(C)=CCC/C(C)=C/CC/C(C)=C/CC[C@]1(C)CCc2c3c(cc(C)c2O1)OCN(CCCCCCCCCCO)C3 | 65.6 | 77.9 | 85.2 |  | 74.5 | 3600 | 61.9 |  | 74.6 |  |  |  | 101 |  |  |  | 98.3 | 67.6 | 86 | 45.4 | 
COc1ccc(CCN2COc3c(C)c(C)c4c(c3C2)CC[C@@](C)(CC/C=C(\C)CC/C=C(\C)CCC=C(C)C)O4)cc1OC | 91.9 | 88.5 | 107 |  | 82.8 | 1800 | 76.2 |  | 101 |  | 108 |  | 105 |  |  |  | 103 | 76 | 98.6 | 78.3 | growth at 10 µM (HOP-92 [3]): 106%
